Data reported in ChEMBL document CHEMBL1821639, “Exploring Left-Hand-Side substitutions in the benzoxazinone series of 4-amino-piperidine bacterial type IIa topoisomerase inhibitors” (Bioorg Med Chem Lett, 2011).
Converted amounts (≈) assume the structure as drawn.

Columns and labels:
[1] = Lipophilicity, log D of the compound by shake flask method using LC-MS analysis; format: physicochemical; conditions: octanol/water
Summary of the method: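 Shake-flask partitioning, experimental, with LC–MS quantitation.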

[2] = target: Voltage-gated inwardly rectifying potassium channel KCNH2 (Homo sapiens, UniProt Q12809); assay: Inhibition of human ERG by electrophysiological assay
Sequence of Voltage-gated inwardly rectifying potassium channel KCNH2 (Q12809 whole entry): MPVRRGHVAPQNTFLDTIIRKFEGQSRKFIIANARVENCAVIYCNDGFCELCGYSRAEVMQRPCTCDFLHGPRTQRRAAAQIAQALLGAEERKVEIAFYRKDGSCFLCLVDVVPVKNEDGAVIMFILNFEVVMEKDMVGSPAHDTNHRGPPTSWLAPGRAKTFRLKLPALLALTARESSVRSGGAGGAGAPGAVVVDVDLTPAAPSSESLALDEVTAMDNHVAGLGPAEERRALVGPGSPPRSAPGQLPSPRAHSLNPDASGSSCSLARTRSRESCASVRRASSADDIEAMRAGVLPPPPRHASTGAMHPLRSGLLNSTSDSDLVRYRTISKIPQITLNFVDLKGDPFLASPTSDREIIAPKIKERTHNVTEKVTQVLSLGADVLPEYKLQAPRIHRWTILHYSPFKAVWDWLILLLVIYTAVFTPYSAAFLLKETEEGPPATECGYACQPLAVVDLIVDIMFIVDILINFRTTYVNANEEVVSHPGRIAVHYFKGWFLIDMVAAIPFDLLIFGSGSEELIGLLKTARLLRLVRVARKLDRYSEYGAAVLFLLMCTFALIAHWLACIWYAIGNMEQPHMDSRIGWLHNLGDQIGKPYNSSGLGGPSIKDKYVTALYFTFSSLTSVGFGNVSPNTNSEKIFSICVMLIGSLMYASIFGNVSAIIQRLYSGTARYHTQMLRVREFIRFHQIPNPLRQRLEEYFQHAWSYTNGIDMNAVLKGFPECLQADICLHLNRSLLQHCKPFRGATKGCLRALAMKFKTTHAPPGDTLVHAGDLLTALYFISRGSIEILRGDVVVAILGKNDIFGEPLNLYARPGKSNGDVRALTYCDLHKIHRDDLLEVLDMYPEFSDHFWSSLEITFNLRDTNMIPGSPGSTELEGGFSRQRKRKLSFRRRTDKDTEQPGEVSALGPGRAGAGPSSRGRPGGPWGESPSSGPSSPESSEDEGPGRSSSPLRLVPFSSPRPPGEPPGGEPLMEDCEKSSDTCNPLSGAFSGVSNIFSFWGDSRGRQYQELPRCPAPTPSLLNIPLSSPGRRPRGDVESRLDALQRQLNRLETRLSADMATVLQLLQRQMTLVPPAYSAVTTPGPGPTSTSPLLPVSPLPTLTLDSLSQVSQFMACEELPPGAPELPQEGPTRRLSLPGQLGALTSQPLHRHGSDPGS

Staphylococcus aureus = assay: Antibacterial activity against Staphylococcus aureus after 24 hrs by CLSI method; format: functional
Summary of the method: (§1)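 Broth dilution per CLSI; compounds in DMSO, 10 doubling dilutions. Organisms grown overnight on agar, suspended in suitable liquid medium to 0.5 McFarland, then diluted 1 in 10 for final inoculum.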

Streptococcus pneumoniae = assay: Antibacterial activity against Streptococcus pneumoniae after 24 hrs by CLSI method; format: functional; summary of the method: as §1
Streptococcus pyogenes = assay: Antibacterial activity against Streptococcus pyogenes after 24 hrs by CLSI method; format: functional; summary of the method: as §1
Haemophilus influenzae = assay: Antibacterial activity against Haemophilus influenzae after 24 hrs by CLSI method; format: functional; summary of the method: as §1
Moraxella catarrhalis = assay: Antibacterial activity against Moraxella catarrhalis after 24 hrs by CLSI method; format: functional; summary of the method: as §1
Pseudomonas aeruginosa = assay: Antibacterial activity against Pseudomonas aeruginosa after 24 hrs by CLSI method; format: functional; summary of the method: as §1
Escherichia coli [3] = assay: Antibacterial activity against Escherichia coli after 24 hrs by CLSI method; format: functional; summary of the method: as §1
Escherichia coli [4] = assay: Antibacterial activity against TolC-deficient Escherichia coli after 24 hrs by CLSI method; format: functional; summary of the method: as §1
Klebsiella pneumoniae = assay: Antibacterial activity against Klebsiella pneumoniae after 24 hrs by CLSI method; format: functional; summary of the method: as §1
[5] = Inhibition of ParC in reconstituted Escherichia coli ParC/ParE assessed as ParE ATPase activity after 24 hrs by ammonium molybdate/malachite green method
[6] = Inhibition of Escherichia coli DNA gyrase supercoiling activity

| Compound | logD [1] | IC50 [2] | MIC (Staphylococcus aureus) | MIC (Streptococcus pneumoniae) | MIC (Streptococcus pyogenes) | MIC (Haemophilus influenzae) | MIC (Moraxella catarrhalis) | MIC (Pseudomonas aeruginosa) | MIC (Escherichia coli [3]) | MIC (Escherichia coli [4]) | MIC (Klebsiella pneumoniae) | IC50 [5] | IC50 [6] |
| --- | --- | --- | --- | --- | --- | --- | --- | --- | --- | --- | --- | --- | --- |
| O=C1COc2ccc(CNC3CCN(CCN4C(=O)COc5ccc(-n6cnnn6)cc54)CC3)nc2N1 | -0.8 | > 100 µM | > 10.9 µM | > 10.9 µM | > 10.9 µM | > 10.9 µM | > 10.9 µM | > 10.9 µM | > 10.9 µM | > 10.9 µM | > 10.9 µM | 0.353 µM |  |
| CC(O)c1ccc2c(c1)N(CCN1CCC(NCc3ccc4c(n3)NC(=O)CO4)CC1)C(=O)CO2 (configuration not stated) | 0.3 |  | > 16.6 µM | > 16.6 µM | > 16.6 µM | 4.2 µM (≈ 2.02 µg/mL) | > 16.6 µM | > 16.6 µM | > 16.6 µM | 1.1 µM (≈ 0.53 µg/mL) | > 16.6 µM |  |  |
| O=C1COc2ccc(CNC3CCN(CCN4C(=O)COc5ccc(O)cc54)CC3)nc2N1 | 0.5 |  | 17.7 µM (≈ 8.03 µg/mL) | 8.8 µM (≈ 3.99 µg/mL) | 1.1 µM (≈ 0.499 µg/mL) | 0.3 µM (≈ 0.136 µg/mL) | 0.1 µM (≈ 0.0453 µg/mL) | 17.7 µM (≈ 8.03 µg/mL) | 4.4 µM (≈ 2 µg/mL) | 0.1 µM (≈ 0.0453 µg/mL) | > 17.7 µM | 0.036 µM |  |
| O=C1COc2ccc(CNC3CCN(CCN4C(=O)COc5ccc(Br)cc54)CC3)nc2N1 | 1.4 |  | 0.1 µM (≈ 0.0516 µg/mL) | 0.3 µM (≈ 0.155 µg/mL) |  | 0.1 µM (≈ 0.0516 µg/mL) | < 0.015 µM | 7.7 µM (≈ 3.98 µg/mL) | 0.5 µM (≈ 0.258 µg/mL) | < 0.02 µM | 3.9 µM (≈ 2.01 µg/mL) | 0.018 µM |  |
| O=C1COc2ccc(CNC3CCN(CCN4C(=O)COc5ccc(NC(=O)C(F)(F)F)cc54)CC3)nc2N1 | 0.2 | > 100 µM | > 16.1 µM | > 16.1 µM | > 16.1 µM | 16.1 µM (≈ 8.83 µg/mL) | 16.1 µM (≈ 8.83 µg/mL) | > 16.1 µM | > 16.1 µM | 8.1 µM (≈ 4.44 µg/mL) | > 16.1 µM |  |  |
| O=C1COc2ccc(CNC3CCN(CCN4C(=O)COc5ccc(C(=O)O)cc54)CC3)nc2N1 | -1.6 |  | > 13.5 µM | > 13.5 µM | > 13.5 µM | > 13.5 µM | > 13.5 µM | > 13.5 µM | > 13.5 µM | > 12.7 µM | > 13.5 µM | 4.68 µM |  |
| COC(=O)c1ccc2c(c1)N(CCN1CCC(NCc3ccc4c(n3)NC(=O)CO4)CC1)C(=O)CO2 | 0.8 |  | 1 µM (≈ 0.496 µg/mL) | 8.1 µM (≈ 4.01 µg/mL) | 2 µM (≈ 0.991 µg/mL) | 0.5 µM (≈ 0.248 µg/mL) | 0.1 µM (≈ 0.0496 µg/mL) | > 16.1 µM | 4 µM (≈ 1.98 µg/mL) | 0.1 µM (≈ 0.0496 µg/mL) | 16.1 µM (≈ 7.98 µg/mL) | 0.078 µM |  |
| CN(C)S(=O)(=O)c1ccc2c(c1)N(CCN1CCC(NCc3ccc4c(n3)NC(=O)CO4)CC1)C(=O)CO2 | 0.2 |  | > 14.6 µM | > 14.6 µM | > 14.6 µM | 14.7 µM (≈ 8.01 µg/mL) | > 14.6 µM | > 14.6 µM | > 14.6 µM | 7.3 µM (≈ 3.98 µg/mL) |  |  |  |
| CS(=O)(=O)c1ccc2c(c1)N(CCN1CCC(NCc3ccc4c(n3)NC(=O)CO4)CC1)C(=O)CO2 | -0.5 |  | > 15.5 µM | 15.5 µM (≈ 7.99 µg/mL) | 15.5 µM (≈ 7.99 µg/mL) | 3.9 µM (≈ 2.01 µg/mL) | 3.9 µM (≈ 2.01 µg/mL) | > 15.5 µM | > 15.5 µM | 1 µM (≈ 0.516 µg/mL) |  |  |  |
| O=C1COc2ccc(CNC3CCN(CCN4C(=O)COc5ccc([N+](=O)[O-])cc54)CC3)nc2N1 |  |  | 0.3 µM (≈ 0.145 µg/mL) | 0.5 µM (≈ 0.241 µg/mL) | 0.3 µM (≈ 0.145 µg/mL) | 0.1 µM (≈ 0.0482 µg/mL) |  | 5.9 µM (≈ 2.85 µg/mL) | 0.5 µM (≈ 0.241 µg/mL) | < 0.02 µM |  |  |  |
| CCS(=O)(=O)c1ccc2c(c1)N(CCN1CCC(NCc3ccc4c(n3)NC(=O)CO4)CC1)C(=O)CO2 | -0.1 |  | > 15.1 µM | > 15.1 µM | 15.1 µM (≈ 8 µg/mL) | 7.6 µM (≈ 4.03 µg/mL) | 7.6 µM (≈ 4.03 µg/mL) | > 15.1 µM | > 15.1 µM | 1.9 µM (≈ 1.01 µg/mL) |  |  |  |
| O=C1COc2ccc(CNC3CCN(CCN4C(=O)COc5ccc(OC(F)(F)F)cc54)CC3)nc2N1 | 1.8 |  | 1 µM (≈ 0.521 µg/mL) | 1 µM (≈ 0.521 µg/mL) | 1 µM (≈ 0.521 µg/mL) | 0.1 µM (≈ 0.0521 µg/mL) | 0.1 µM (≈ 0.0521 µg/mL) | 15.3 µM (≈ 7.98 µg/mL) | 3.8 µM (≈ 1.98 µg/mL) | 0.1 µM (≈ 0.0521 µg/mL) |  |  |  |
| CC(=O)c1ccc2c(c1)N(CCN1CCC(NCc3ccc4c(n3)NC(=O)CO4)CC1)C(=O)CO2 | 0.4 |  | 1 µM (≈ 0.48 µg/mL) | 2.1 µM (≈ 1.01 µg/mL) | 1 µM (≈ 0.48 µg/mL) | 0.3 µM (≈ 0.144 µg/mL) | 0.3 µM (≈ 0.144 µg/mL) | 16.7 µM (≈ 8.01 µg/mL) | 2.1 µM (≈ 1.01 µg/mL) | 0.1 µM (≈ 0.048 µg/mL) |  |  |  |
| N#Cc1ccc2c(c1)N(CCN1CCC(NCc3ccc4c(n3)NC(=O)CO4)CC1)C(=O)CO2 | 0.2 |  | 0.3 µM (≈ 0.139 µg/mL) | 0.8 µM (≈ 0.37 µg/mL) | 0.3 µM (≈ 0.139 µg/mL) | 0.1 µM (≈ 0.0463 µg/mL) |  | 3.8 µM (≈ 1.76 µg/mL) | 0.5 µM (≈ 0.231 µg/mL) | < 0.02 µM | 4.3 µM (≈ 1.99 µg/mL) | 0.036 µM | 0.0032 µM |
| O=C1COc2ccc(CNC3CCN(CCN4C(=O)COc5ccc(Cl)cc54)CC3)nc2N1 | 1.3 |  | 0.3 µM (≈ 0.142 µg/mL) | 0.5 µM (≈ 0.236 µg/mL) | 0.5 µM (≈ 0.236 µg/mL) | 0.1 µM (≈ 0.0472 µg/mL) | 0.1 µM (≈ 0.0472 µg/mL) | 4.2 µM (≈ 1.98 µg/mL) | 0.5 µM (≈ 0.236 µg/mL) | < 0.02 µM |  | 0.023 µM |  |
| O=C1COc2ccc(CNC3CCN(CCN4C(=O)COc5ccc(F)cc54)CC3)nc2N1 | 0.9 |  | 0.6 µM (≈ 0.273 µg/mL) | 1.1 µM (≈ 0.501 µg/mL) | 0.5 µM (≈ 0.228 µg/mL) | 0.1 µM (≈ 0.0455 µg/mL) |  | 6.2 µM (≈ 2.82 µg/mL) | 0.6 µM (≈ 0.273 µg/mL) | 0.1 µM (≈ 0.0455 µg/mL) |  |  |  |
| COc1ccc2c(c1)N(CCN1CCC(NCc3ccc4c(n3)NC(=O)CO4)CC1)C(=O)CO2 | 0.9 |  | 0.3 µM (≈ 0.14 µg/mL) | 1.1 µM (≈ 0.514 µg/mL) |  | 0.1 µM (≈ 0.0468 µg/mL) | 0.1 µM (≈ 0.0468 µg/mL) | 8.6 µM (≈ 4.02 µg/mL) | 0.5 µM (≈ 0.234 µg/mL) | 0.1 µM (≈ 0.0468 µg/mL) |  |  | 0.005 µM |
| O=C1COc2ccc(CNC3CCN(CCN4C(=O)COc5ccc(-c6ccco6)cc54)CC3)nc2N1 | 2.2 |  | 0.5 µM (≈ 0.252 µg/mL) | 0.5 µM (≈ 0.252 µg/mL) | 2 µM (≈ 1.01 µg/mL) | 0.3 µM (≈ 0.151 µg/mL) | 0.06 µM (≈ 0.0302 µg/mL) | 15.9 µM (≈ 8.01 µg/mL) | 2 µM (≈ 1.01 µg/mL) | 0.06 µM (≈ 0.0302 µg/mL) | 15.9 µM (≈ 8.01 µg/mL) | 0.018 µM |  |
